Measured values gathered from unrelated publications.
Protocols differ between the studies behind these lines.
Target: Serine/threonine-protein kinase 10 (STK10, Homo sapiens, UniProt O94804)

Compound | effect on | method | tested at | remaining binding [%]
C[C@@H]1CCN(c2nccc(-c3cnn4ncccc34)n2)C1 | binding |  | 1 µM | 98
O=C(Nc1c[nH]nc1C(=O)NC1CCNCC1)c1cc(F)cc(F)c1 | binding | competition with immobilised ligand | 1 µM | 100
CN(C)c1ncc(F)c(-c2cnn3ncccc23)n1 | binding |  | 1 µM | 42
Cc1cnc(Nc2ccc(C(=O)N3CCC(N4CCCC4)CC3)cc2)nc1-c1cc2ccccc2s1 | binding | competition with immobilised ligand | 1 µM | 14
F[C@@H]1CCN(c2nccc(-c3cnn4ncccc34)n2)C1 | binding |  | 1 µM | 90
COc1ncc2cc3ccccc3nc2c1C#N | cell-free assay | competition with immobilised ligand | 5 µM | 100
CN(C(=O)c1ccccc1)c1cc(N(C)c2ccc3c(c2)CCc2ccc(C(=O)NCCN4CCOCC4)cc2C3=O)ccc1F | cell-free assay | competition with immobilised ligand | 1 µM | 100
Nc1ncc2c(n1)-c1c([nH]c3ccc(C#CC4CC4)cc13)CCCC2 | binding | competition with immobilised ligand | 1 µM | 99
O=C(c1ccc(Nc2ncc(Cl)c(-c3cc4ccccc4s3)n2)cc1)N1CCC(N2CCCC2)CC1 | binding | competition with immobilised ligand | 1 µM | 43
CC(C)CC(=O)N1CCc2nc(-c3ccc(Br)cc3)nc(N(C)Cc3ccccc3)c2C1 | cell-free assay | competition with immobilised ligand | 0.1 µM | 100
CNC(=O)[C@@H]1CC[C@@H](n2c(-c3ccc4cnccc4c3)nc3ccc(C(=O)NCc4cccc(C(N)=O)c4)cc32)C1 | binding | competition with immobilised ligand | 1 µM | 83
COc1ccnn2ncc(-c3ccnc(N(C)C)n3)c12 | binding |  | 1 µM | 95
CC(=O)N1CCC(c2ccc(C(=O)NC3=NCCN3)cc2C(F)(F)F)CC1 | cell-free assay | competition with immobilised ligand | 1 µM | 100
O=C(c1ccc(Nc2nccc(-c3cc4ccccc4s3)n2)cc1)N1CCC(N2CCCC2)CC1 | binding | competition with immobilised ligand | 1 µM | 58
CCCOc1ccc([C@H]2[C@H](C(=O)O)[C@@H](c3ccc4c(c3)OCO4)CN2CC(=O)Nc2c(CC)cccc2CC)cc1 | cell-free assay | competition with immobilised ligand | 1 µM | 97
N[C@H]1CCN(c2nccc(-c3cnn4ncccc34)n2)C1 | binding |  | 1 µM | 98
C[C@@H]1CN(c2cc(-c3nn(C)c4ccc(OC5(C)CC5)cc34)ncn2)C[C@H](C)O1 | cell-free assay | competition with immobilised ligand | 1 µM | 91
CN(C)c1nccc(-c2cnc3ncccn23)n1 | binding |  | 1 µM | 100
Cn1cc(Cl)c2c(Oc3c(F)cc(Nc4cc(Cl)nc(N)n4)cc3F)ccnc21 | cell-free assay | competition with immobilised ligand | 0.1 µM | 100
c1cncc(-c2cccc(Nc3nccc(NC4CCCCC4)n3)c2)c1 | binding | competition with immobilised ligand | 10 µM | 38
